# An excerpt weighted towards active compounds, which were near 2.3% of everything screened.
# TRPC6 activator: activators of mouse TRPC6 channel | Q61143 | HEK293-TRPC6 membrane potential dye fluorescence; hits give high values | B-score at 10 µM | 310,000 tested, 0.13% active;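 active means B-score of the integrated fluorescence ratio above library mean plus 3 SD, and starting fluorescence ratio within library mean plus 5 SD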;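 further: higher score means more depolarization so channel activation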
# Target sequence (Q61143 whole entry, looked up): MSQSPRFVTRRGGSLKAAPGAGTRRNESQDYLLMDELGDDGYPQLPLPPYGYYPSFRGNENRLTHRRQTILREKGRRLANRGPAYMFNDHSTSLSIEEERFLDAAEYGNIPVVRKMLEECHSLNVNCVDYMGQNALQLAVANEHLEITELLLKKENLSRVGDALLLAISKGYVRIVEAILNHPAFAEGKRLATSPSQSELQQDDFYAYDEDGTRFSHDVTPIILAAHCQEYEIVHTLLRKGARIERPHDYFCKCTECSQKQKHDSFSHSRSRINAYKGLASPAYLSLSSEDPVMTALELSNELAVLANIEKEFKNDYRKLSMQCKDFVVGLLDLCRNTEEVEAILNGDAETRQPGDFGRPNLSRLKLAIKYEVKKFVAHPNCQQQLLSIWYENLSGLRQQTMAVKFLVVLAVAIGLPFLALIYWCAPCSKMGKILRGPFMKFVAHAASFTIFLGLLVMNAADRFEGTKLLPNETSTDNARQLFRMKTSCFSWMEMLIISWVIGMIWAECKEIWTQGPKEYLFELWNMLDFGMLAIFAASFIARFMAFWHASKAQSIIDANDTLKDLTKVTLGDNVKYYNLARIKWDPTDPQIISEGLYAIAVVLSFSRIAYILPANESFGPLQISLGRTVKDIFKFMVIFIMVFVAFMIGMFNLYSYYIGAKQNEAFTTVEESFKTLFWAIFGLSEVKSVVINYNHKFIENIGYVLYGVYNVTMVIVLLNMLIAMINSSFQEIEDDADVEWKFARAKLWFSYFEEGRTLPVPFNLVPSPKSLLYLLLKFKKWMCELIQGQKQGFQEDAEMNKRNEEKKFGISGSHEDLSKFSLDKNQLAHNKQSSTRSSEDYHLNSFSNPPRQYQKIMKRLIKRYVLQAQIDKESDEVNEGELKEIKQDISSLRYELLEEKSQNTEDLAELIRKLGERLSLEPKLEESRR
# TRPC4 inh: inhibitors of mouse TRPC4 channel; Q9QUQ5; HEK293 TRPC4beta/mu-opioid, DAMGO-evoked Fluo4 calcium flux; hits give low values; B-score at 10 µM; 300,000 tested, 0.39% active; AID 2247;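 active means B-score over 3 SD under the library average, no early fluorescence shift, positive overall ratio signal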
#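 Signal: kinetic Fluo4 fluorescence imaging of calcium influx. Material: stable TRPC4beta/mu-opioid receptor HEK293 cells. Probe or stimulus: DAMGO in two steps, submaximal then maximal.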
# TRPC4 PAM: allosteric potentiators of mouse TRPC4 channel; 310,000 tested, 0.42% active; B-score at 10 µM; HEK293 TRPC4beta/mu-opioid, DAMGO EC20, Fluo-4 Ca2+ flux; hits give high values;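 active means B-score of calcium response area above 5 SD of library B-scores, with initial fluorescence ratio within 5 SD of library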;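 further: B-score of integrated fluorescence ratio over time as area under calcium response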
# TRPC4 act: TRPC4 (mouse) channel activation; B-score at 10 µM; AID 2237; 310,000 tested, 0.49% active; HEK293 TRPC4beta/mu-opioid, Fluo4 calcium fluorescence; hits give high values; Q9QUQ5;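 active means B-score above 5 SD of library B-scores, and initial fluorescence ratio not above library mean plus 5 SD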;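 further: positive B-score marks a calcium rise read as TRPC4 activation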
#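 Assay system – TRPC4beta and mu-opioid receptor HEK293 stable cells · Measured by – Fluo4 fluorescence, kinetic · Schedule – dye loading 45 min room temperature, 110 s kinetic read · Read-out – B-scored integrated calcium fluorescence ratio · Controls – buffer and maximal DAMGO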
# TRPC6 inhibitor: blocks the mouse TRPC6 cation channel; B-score at 10 µM; AID 2553; Q61143; 310,000 tested, 1.1% active; HEK293-TRPC6, membrane potential dye, ACh-evoked depolarization; hits give low values;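 active means B-score under library mean minus 3 SD, initial fluorescence not abnormally high, positive integrated signal ratio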;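 further: B-score derived from integrated fluorescence ratio over the kinetic read; more negative B-score means stronger inhibition of depolarization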
# TRPC4 spec 2: second selectivity test of TRPC6 inhibitors: effect on mouse TRPC4; shares compounds with TRPC6 inhibitor; HEK293 TRPC4/MOR, membrane potential dye fluorescence; channel activated by saturating DAMGO dose; inhibition, % at 10 µM; 920 tested, 42% active;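 active means compounds whose fluorescence signal differed from control wells by over 3 SD, either direction, in both duplicate plates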
# TRPC4 spec: mouse TRPC4 off-target activity of TRPC6 inhibitors; activity change, negative = inhibition, % at 10 µM; shares compounds with TRPC6 inhibitor; HEK293 TRPC4/mu-opioid, membrane potential fluorescence; AID 2777; 920 tested, 61% active;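 active means rise or fall in signal beyond 3 SD of buffer-only wells in both replicate plates, either sign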;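 further: integrated kinetic ratio of fluorescence range over baseline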
# HEK293 MPD ctr 2-1: second counter-screen for TRPC6 inhibitors: parental HEK293 cells; shares compounds with TRPC6 inhibitor; parental HEK293 membrane potential dye fluorescence; maximal acetylcholine challenge after compound addition; signal change vs control, % at 10 µM; 920 tested, 31% active; AID 2779;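 active means membrane potential signal moving either way by over 3 SD of the maximum-effect control, in both duplicate plates, meaning non-specific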
# HEK293 MPD ctr-1: counter-screen for TRPC6 inhibitors: effect in parental HEK293 cells; 920 tested, 60% active; parental HEK293 membrane potential dye fluorescence; shares compounds with TRPC6 inhibitor; AID 2780; membrane potential signal change, % at 10 µM;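 active means membrane potential signal shifting up or down by more than 3 SD of buffer-only wells, on both duplicate plates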
# HEK293 MPD ctr-2: parental HEK293 nonspecific activity of TRPC6 modulators; shares compounds with TRPC6 inhibitor; membrane potential dye fluorescence; membrane potential signal change, % at 10 µM; 2,400 tested, 51% active; AID 488924;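 active means membrane potential signal moves up or down beyond 5 SD from buffer-only wells, on both duplicate plates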
# HEK293 MPD ctr 2-2: second counter-screen for TRPC6 modulators: effect in parental HEK293 cells | shares compounds with TRPC6 inhibitor | membrane potential dye fluorescence; after compound, maximal acetylcholine stimulation | inhibition, % at 10 µM | 2,400 tested, 14% active;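 active means membrane potential signal drops by more than 5 SD from the mean control signal, in both duplicate plates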;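 further: plate controls were acetylcholine ECmax control wells for no effect and buffer only wells for full effect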
# TRPC4/MOR mod: tests whether TRPC6 modulators also affect mouse TRPC4. shares compounds with TRPC6 inhibitor. percent change from control (negative = decrease, positive = increase), % at 10 µM. HEK293 TRPC4/mu-opioid, membrane potential fluorescence. 2,400 tested, 69% active;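 active means membrane potential signal moved up or down beyond 5 SD of buffer control wells, in both duplicate plates, actives on both sides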;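 further: plate controls were assay buffer wells for no effect and DAMGO maximal-effect wells for full effect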
# TRPC4 ctr inh 2: second check of whether TRPC6 modulators also affect mouse TRPC4. shares compounds with TRPC6 inhibitor. HEK293 TRPC4/mu-opioid, membrane potential dye fluorescence; stimulated with maximal-effect DAMGO. inhibition, % at 10 µM. 2,400 tested, 55% active;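 active means drop in membrane potential signal beyond 5 SD of the control wells in both duplicate plates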;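 further: TRPC4 counter screen for TRPC6 hits run under conditions tuned for TRPC6 not TRPC4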
# TRPC6 inh conf: mouse TRPC6 inhibitor confirmation. HEK293-TRPC6, membrane potential dye, ACh-evoked depolarization. 3,300 tested, 43% active. shares compounds with TRPC6 inhibitor. inhibition, % at 10 µM;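 active means fluorescence ratio falls more than 5 SD below the full-stimulation control mean, in both duplicate runs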;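 further: integrated fluorescence ratio of peak minus minimum over baseline after agonist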
# TRPC6 act conf: confirmation of mouse TRPC6 activators; HEK293-TRPC6 membrane potential dye fluorescence, FDSS; activation, % at 10 µM; 2,800 tested, 11% active; shares compounds with TRPC6 inhibitor;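 active means ratio signal rise beyond 5 SD above unstimulated control wells' mean, seen in both duplicate runs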;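 further: plate controls were buffer EC0 wells for no effect and acetylcholine ECmax response for full effect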
# An asterisk follows results filed as active; i = inactive; nt = no result shown.
SMILES,TRPC6 activator,TRPC4 inh,TRPC4 PAM,TRPC4 act,TRPC6 inhibitor,HEK293 MPD ctr-2,HEK293 MPD ctr 2-2,TRPC4/MOR mod,TRPC4 ctr inh 2,TRPC6 inh conf,TRPC6 act conf,others
Cc1ccccc1Nc1c(-c2cccnc2)nc2ccccn12,i,i,i,i,-5.6*,-132%*,i,-14%*,66%*,i,i,
Cc1nc2ccc(C(=O)O)cc2c2c1CC(CN)O2 (stereo not given),i,i,i,i,i,nt,nt,nt,nt,nt,nt,
CCOCCCNC(=S)N1CCCN(c2nc3cc(C)ccc3cc2C#N)CC1,i,i,i,i,-10*,nt,nt,nt,nt,75%*,nt,TRPC4 spec 2=i;TRPC4 spec=i;HEK293 MPD ctr 2-1=i;HEK293 MPD ctr-1=i
COc1ccc(CCNC(=O)C2CCN(Cc3nc(-c4cccc(Cl)c4)oc3C)CC2)cc1OC,i,i,i,i,-7.3*,i,i,i,75%*,i,i,
Cc1cc(C)c(S(=O)(=O)NC2CCN(Cc3ccccc3)CC2)c(C)c1,i,i,i,i,i,nt,nt,nt,nt,nt,nt,
COC(=O)CSc1nnc(SCc2ccc(OC)cc2)s1,i,i,i,i,-5.5*,i,i,i,i,i,i,
COc1ccc(N2CCN(C(=O)c3ccc(F)cc3)CC2)c([N+](=O)[O-])c1,i,i,i,i,i,nt,nt,nt,nt,nt,nt,
COC(=O)c1ccc(N2CCOCC2)c(NC(=O)c2cccs2)c1,i,i,i,i,i,nt,nt,nt,nt,nt,nt,
CCOc1cc(/C=N/NC(=O)c2ccccn2)ccc1OC(=O)c1ccc(F)cc1,i,i,i,i,-5.3*,i,i,i,i,i,i,
N#CC1=C(N)Oc2cc(Nc3ccccc3)ccc2C1c1ccncc1 (stereo not given),i,i,i,i,i,nt,nt,nt,nt,nt,nt,
Cc1ccc(C(=O)Nc2ccc([N+](=O)[O-])cn2)o1,i,i,i,i,i,nt,nt,nt,nt,nt,nt,
COc1cccc2sc3ccc(NCCC4CCCN4C)cc3c(=O)c12 (stereo not given),i,i,i,i,-6.8*,nt,nt,nt,nt,i,nt,TRPC4 spec 2=65%*;TRPC4 spec=21%*;HEK293 MPD ctr 2-1=i;HEK293 MPD ctr-1=17%*
N=c1occ(C(=O)c2cc(F)ccc2O)cc1C(=O)NC1CCCCC1,i,i,i,i,i,nt,nt,nt,nt,nt,nt,
Cc1ccc2oc(C(=O)N(C)CCC(O)c3ccccc3)c(C)c2c1 (stereo not given),i,i,i,i,i,nt,nt,nt,nt,nt,nt,

# Bioassay records from PubChem BioAssay.
